# Compound activity as filed in PubChem BioAssay.
# hERG protect – hERG rescue from dofetilide block, primary screen, cell-based, CHO-hERG, FluxOR thallium flux, dofetilide IC70; 0.51% of 310,000 active; activation (rescue from dofetilide block), less the hit threshold, % at 10 µM; dofetilide IC70 present;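 active = activation above the mean of controls blocked by dofetilide plus 5 SD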;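 note: thallium influx through hERG after potassium depolarization seen as dye fluorescence rise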
# KCNQ1 pot – potentiators or activators of KCNQ1 channel, primary screen, cell-based, thallium flux, high-throughput; Potassium voltage-gated channel subfamily KQT member 1 (Homo sapiens), P51787; CHO-K1 KCNQ1, thallium flux FluxOR fluorescence; active compounds read high; B-score at 10 µM; 0.35% of 310,000 active; AID 2648, 2010;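 active = fluorescence ratio B-score, a plate-corrected score, at least three library SD, with initial intensity B-score within 5 SD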
# Target sequence (P51787 whole entry, looked up): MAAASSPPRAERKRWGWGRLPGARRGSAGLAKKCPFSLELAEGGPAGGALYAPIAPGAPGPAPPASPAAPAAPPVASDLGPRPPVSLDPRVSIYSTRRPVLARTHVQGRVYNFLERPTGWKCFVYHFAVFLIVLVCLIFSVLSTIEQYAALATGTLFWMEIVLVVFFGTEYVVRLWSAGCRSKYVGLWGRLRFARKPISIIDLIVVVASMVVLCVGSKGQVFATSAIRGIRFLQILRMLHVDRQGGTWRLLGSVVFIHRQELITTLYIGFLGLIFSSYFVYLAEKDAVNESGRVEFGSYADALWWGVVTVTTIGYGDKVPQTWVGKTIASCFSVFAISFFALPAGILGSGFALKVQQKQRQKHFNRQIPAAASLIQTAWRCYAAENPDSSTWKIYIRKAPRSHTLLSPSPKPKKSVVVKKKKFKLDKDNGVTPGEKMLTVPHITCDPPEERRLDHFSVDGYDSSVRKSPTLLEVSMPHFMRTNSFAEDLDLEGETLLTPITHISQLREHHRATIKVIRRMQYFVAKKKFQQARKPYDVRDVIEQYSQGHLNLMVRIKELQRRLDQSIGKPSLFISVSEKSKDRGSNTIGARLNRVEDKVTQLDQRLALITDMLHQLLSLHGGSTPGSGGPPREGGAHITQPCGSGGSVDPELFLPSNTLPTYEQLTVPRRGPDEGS
#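 assay system = KCNQ1-transfected CHO-K1 cells | medium = assay buffer with matched DMSO | probe or stimulus = depolarizing K+/Tl+ stimulus, K2SO4 and Tl2SO4 each 12.5 mM in 5x stock | dosing = single dose | incubation = dye 90 min, compound 20 min, room temperature | detection = kinetic FluxOR fluorescence, 10 s baseline plus 110 s post-stimulus | evaluation = ratio B score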
# KCNK3 inh – human KCNK3 channel inhibitors, primary screen, CHO cells, FluxOR thallium flux, B-score | B-score at 10 µM | 0.84% of 340,000 active | Potassium channel subfamily K member 3 (Homo sapiens), O14649 | FluxOR fluorescence; active compounds read low;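 active = B-score under library mean minus 4 SD, starting fluorescence ratio at most library mean plus 5 SD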;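 note: more negative B-score means stronger inhibition of thallium flux through KCNK3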
# KCNQ1 inh – inhibitors of human KCNQ1 channel, primary screen, cell-based, thallium flux, high-throughput; 1.3% of 310,000 active; AID 2642, 2010; Potassium voltage-gated channel subfamily KQT member 1 (Homo sapiens), P51787; B-score at 10 µM; CHO-K1 KCNQ1, FluxOR thallium flux fluorescence; active compounds read high;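 active = compounds whose thallium flux B-score, printed positive for inhibition, exceeds three library SD while starting fluorescence stays within three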;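 note: channel opened by potassium depolarization with thallium stimulus after 20 min compound exposure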
# KCNK9 inh – KCNK9 potassium channel inhibitors, primary screen, HEK293 cells, thallium flux; Potassium channel subfamily K member 9 (Homo sapiens), Q9NPC2; FluxOR thallium flux fluorescence; active compounds read low; B-score at 10 µM; 1.2% of 310,000 active; AID 488922, 2010;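 active = ratio B-score over 3 SD below the library mean, with starting fluorescence within 5 SD of its mean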;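 note: negative B-score means less thallium flux so channel inhibition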
# KCNK9 inh conf – KCNK9 potassium channel inhibitors, confirmation, HEK293 cells, thallium flux, duplicate | FluxOR thallium flux fluorescence | inhibition, % at 10 µM | 43% of 4,900 active | shares compounds with KCNK9 inh;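 active = thallium signal inhibited by more than 5 SD of the compound-free buffer control wells, on both duplicate plates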;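 note: 0% = assay buffer control wells without compound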
# Kir2-1 spec – mouse Kir2.1 channel inhibition, confirmation, selectivity assay for KCNK9 modulator project, cell-based, HEK293, thallium flux; shares compounds with KCNK9 inh; Kir2.1 cells, FluxOR thallium flux fluorescence; inhibition, % at 10 µM; 4% of 4,900 active; AID 492993, 2010;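 active = thallium signal drop more than 5 SD beyond the mean of the no-compound control wells, seen in both duplicate plates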;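 note: signal is fluorescence rise after thallium addition divided by baseline fluorescence; plate controls were assay buffer only for no effect and full block by chlorpromazine control for full effect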
# KCNK9 uninduced – thallium flux in non-induced HEK293 cells, confirmation, counter-screen for KCNK9 inhibitor project, cell-based, second counter screen, non-induced KCNK9-HEK293. AID 492997, 2010. 40% of 4,900 active. FluxOR thallium flux. shares compounds with KCNK9 inh. inhibition, % at 10 µM;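 active = thallium signal drop beyond 5 SD of the untreated control mean, on both duplicate plates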;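 note: plate controls were buffer only IC0 wells for no effect and SID17386958 at its maximal inhibitory level for full effect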
# * = called active by the depositor; i = inactive; . = not tested or not shown. Most compounds without a hit are left out; they make up all but 3.1% or so of the library.
SMILES,hERG protect,KCNQ1 pot,KCNK3 inh,KCNQ1 inh,KCNK9 inh,KCNK9 inh conf,Kir2-1 spec,KCNK9 uninduced
COc1ccccc1C(=O)N/N=C/C(C)=C/c1ccccc1,-6,i,i,i,-10*,48%*,i,30%*
Cc1ccc(C)c(OCCC(=O)OCC(=O)Nc2ccc(C)c(S(=O)(=O)N3CCCCC3)c2)c1,-9,i,i,i,-11*,i,i,29%*
O=C(NNC(=O)c1cccc(Br)c1)Nc1ccc(Cl)cc1,-8,i,i,i,i,.,.,.
CCOC(=O)c1sc(NC(=O)Nc2ccccc2Cl)cc1C,-11,i,i,i,i,.,.,.
O=C(CC(Nc1ccccc1)c1ccccc1)C1CC1 (stereo not given),-7,i,i,i,i,.,.,.
Cc1cccc(N2CCN(C(=O)Cc3ccc(Br)cc3)CC2)c1C,-17,i,i,i,i,i,i,26%*
Cc1cc(C)nc(SCC(=O)NNS(=O)(=O)c2ccc(C#N)cc2)n1,.,.,i,.,.,.,.,.
COc1ccc(-c2oc(NC(=O)c3ccc(C)cc3)c(C#N)c2-c2ccc(OC)cc2)cc1,-1,i,i,i,i,.,.,.
CCOc1ccccc1N1CCN(C(=O)C2c3ccccc3Oc3ccccc32)CC1,-9,i,-9.3*,i,-12*,45%*,i,36%*
O=C(Nc1cccn(Cc2c(Cl)cccc2Cl)c1=O)c1c(Cl)cccc1Cl,-13,i,i,i,-10*,54%*,i,i
NC(=O)c1ccc(NC(=O)CCN2C(=O)c3ccccc3C2=O)cc1,-6,i,i,i,i,.,.,.
CC1=NNC(=O)/C1=C\c1cn(-c2ccccc2)nc1-c1ccc(Cl)cc1,-8,i,i,i,i,i,i,i
Fc1ccc(Cn2c(SCc3ccc(F)c(C(F)(F)F)c3)nnc2C(F)(F)F)cc1,-10,i,i,i,-10*,42%*,i,44%*
Cc1cc(C(=O)COC(=O)C2CCN(C(=O)c3ccc(Cl)cc3)CC2)c(C)n1CC1CCCO1 (stereo not given),-15,i,i,i,i,i,i,i
Cc1cc(C(=O)Nc2ccccc2)oc(=O)c1,-4,i,i,i,i,.,.,.
CC1(c2cccc3ccccc23)OC(=O)c2ccccc21 (stereo not given),.,.,i,.,.,.,.,.
O=C(O)c1ccccc1NC(=S)NC(=O)c1sc2ccccc2c1Cl,-4,i,i,i,i,.,.,.
CC1(C)CC(N2CCCC2)=CC(=[N+]2CCCCCC2)C1,-16,i,i,i,i,.,.,.
Cc1ccc2nc(NC(=S)NC(=O)c3ccco3)sc2c1,36*,57*,i,i,i,i,i,i
COc1cc(NS(=O)(=O)c2ccc(NC(=S)NC(=O)c3sc4ccccc4c3Cl)cc2)nc(OC)n1,-20,i,i,i,i,i,i,i
CCCCSc1nnc(-c2ccccc2)c2ccccc12,-17,i,i,i,-15*,38%*,i,42%*
O=C(COc1ccc(Br)cc1)Nc1ccc(NC(=O)c2ccccc2)cc1,-7,i,i,i,i,.,.,.
CCNc1ccc(S(=O)(=O)NCCN(C)C)cc1[N+](=O)[O-],-3,i,i,i,i,.,.,.
Cc1noc(C)c1S(=O)(=O)N1CCN(c2ccc(Cl)cc2)CC1,-3,i,i,i,i,.,.,.
CCOC(=O)C1=C(CSc2nc(-c3ccccc3)ccc2C#N)OC(N)=C(C#N)C1c1ccccc1 (stereo not given),-12,i,i,i,-13*,47%*,i,38%*
SMILES,hERG protect,KCNQ1 pot,KCNK3 inh,KCNQ1 inh,KCNK9 inh,KCNK9 inh conf,Kir2-1 spec,KCNK9 uninduced
CCNC(=O)COc1ccc(-c2ccccc2)cc1,-7,i,i,i,i,.,.,.
Oc1ccc(/C=N/n2c(COc3ccccc3)n[nH]c2=S)c(O)c1,-15,i,i,i,-8.3*,48%*,i,35%*
Cn1ccnc1SCC(=O)n1c2c(c3ccccc31)CCCC2,-5,i,i,i,i,i,i,i
CCOc1ccc(Br)cc1S(=O)(=O)Nc1ccccc1N1CCOCC1,-11,i,i,i,-10*,i,i,i
CN(C)c1nc2c(c(=O)n(C)c(=O)n2C)n1Cc1ccccc1,-12,i,i,i,i,.,.,.
COc1ccc(OC)c(NC(=S)N(CCc2c(C)[nH]c3ccc(C)cc23)Cc2cccs2)c1,-19,i,i,i,-9.4*,34%*,i,30%*
COCCN(C(=O)COC(=O)C1CCC(C(C)(C)C)CC1)c1c(N)n(Cc2ccccc2)c(=O)[nH]c1=O (stereo not given),-7,i,i,i,i,.,.,.
N#CCC(=O)N/N=C/c1cc(Br)ccc1OCc1cccc2ccccc12,-5,i,i,i,-10*,47%*,i,26%*
O=C(COc1ccccc1)Nc1ccccc1F,0,i,i,i,i,.,.,.
COc1ccc(N2CCN(Cc3cc4c(cc3Br)OCCO4)CC2)cc1,-19,i,i,i,i,i,i,i
CCCOc1ccc(-c2c(=O)n(O)c3ccccc3[n+]2[O-])cc1,28*,i,i,i,-8.9*,i,i,i
Cc1ccc(NC(=O)COC(=O)CCc2c(C)nc3ncnn3c2C)cc1,.,.,i,.,.,.,.,.
O=C(Nc1ccc(N2CCN(C(=O)c3cccs3)CC2)cc1)c1ccc(Br)o1,.,.,i,.,.,.,.,.
Cc1ccc(NC(=O)c2cc3cccc([N+](=O)[O-])c3[nH]2)cc1,-10,i,i,i,i,.,.,.
